In ChEMBL document CHEMBL4382192, “Discovery of a potent dual ALK and EGFR T790M inhibitor” (Eur J Med Chem, 2017):

Key:
[1] = system: Epidermal growth factor receptor (Homo sapiens), P00533 [G719S]; test: Binding affinity to human partial length EGFR G719S mutant (R669 to V1011 residues) expressed in bacterial expression system assessed as residual binding level at 1 uM by Kinomescan method relative to control
Method in brief: (§1)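 Kinome-wide selectivity panel run by the KINOMEscan method, with the test compound at a single concentration of 1 μM. Wild-type and mutant kinases were profiled in the same screen.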

[2] = molecular target: Serine/threonine-protein kinase WNK2 (Homo sapiens) (UniProt Q9Y3S1); test: Binding affinity to wild-type human partial length WNK2 (V47 to D482 residues) expressed in mammalian expression system assessed as residual binding level at 1 uM by Kinomescan method relative to control
[3] = system: Phosphatidylinositol 4,5-bisphosphate 3-kinase catalytic subunit alpha isoform (Homo sapiens), P42336 [E545A]; test: Binding affinity to human partial length PIK3CA E545A mutant (R108 to N1068 residues) expressed in mammalian expression system assessed as residual binding level at 1 uM by Kinomescan method relative to control
Chain of Phosphatidylinositol 4,5-bisphosphate 3-kinase catalytic subunit alpha isoform (Homo sapiens), P42336 [E545A] (P42336 whole entry E545A, the tested form may be a part, canonical isoform): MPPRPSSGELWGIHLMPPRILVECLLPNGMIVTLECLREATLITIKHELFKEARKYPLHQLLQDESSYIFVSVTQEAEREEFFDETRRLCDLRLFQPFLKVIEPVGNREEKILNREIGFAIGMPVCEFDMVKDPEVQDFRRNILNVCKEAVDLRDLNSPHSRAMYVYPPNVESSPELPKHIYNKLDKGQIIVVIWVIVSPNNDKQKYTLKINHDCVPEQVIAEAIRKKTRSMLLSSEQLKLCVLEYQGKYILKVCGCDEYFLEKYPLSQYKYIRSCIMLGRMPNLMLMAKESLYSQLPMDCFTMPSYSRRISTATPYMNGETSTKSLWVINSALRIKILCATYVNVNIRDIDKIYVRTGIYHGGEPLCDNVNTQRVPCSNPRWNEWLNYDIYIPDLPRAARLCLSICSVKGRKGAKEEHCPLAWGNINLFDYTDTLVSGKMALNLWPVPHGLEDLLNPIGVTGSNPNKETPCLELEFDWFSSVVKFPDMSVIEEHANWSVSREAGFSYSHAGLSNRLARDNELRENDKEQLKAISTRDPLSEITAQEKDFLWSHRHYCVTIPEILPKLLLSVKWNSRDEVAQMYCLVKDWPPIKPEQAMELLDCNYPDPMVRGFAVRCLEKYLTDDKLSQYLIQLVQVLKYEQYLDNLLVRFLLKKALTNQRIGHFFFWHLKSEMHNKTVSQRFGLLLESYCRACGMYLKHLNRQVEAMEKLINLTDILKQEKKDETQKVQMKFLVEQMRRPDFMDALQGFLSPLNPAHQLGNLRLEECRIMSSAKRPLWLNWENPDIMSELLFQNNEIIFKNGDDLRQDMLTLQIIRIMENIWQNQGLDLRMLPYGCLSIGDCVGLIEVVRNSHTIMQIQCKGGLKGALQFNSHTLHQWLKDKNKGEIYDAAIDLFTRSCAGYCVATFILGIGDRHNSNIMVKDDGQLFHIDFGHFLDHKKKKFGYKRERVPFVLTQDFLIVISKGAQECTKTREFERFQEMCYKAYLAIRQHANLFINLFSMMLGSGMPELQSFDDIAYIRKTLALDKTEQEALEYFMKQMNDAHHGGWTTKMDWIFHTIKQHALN

[4] = molecular target: Myosin-IIIa (Homo sapiens) (UniProt Q8NEV4); test: Binding affinity to wild-type human partial length MYO3A (M1 to K338 residues) expressed in bacterial expression system assessed as residual binding level at 1 uM by Kinomescan method relative to control
[5] = Drug uptake in mouse lung at 2 mg/kg, iv after 2 hrs; format: ADME, organism-based; conditions: read-out: Drug uptake
[6] = molecular target: Serine/threonine-protein kinase/endoribonuclease IRE1 (Homo sapiens) (UniProt O75460); test: Binding affinity to wild-type human partial length ERN1 (S551 to E852 residues) expressed in mammalian expression system assessed as residual binding level at 1 uM by Kinomescan method relative to control
[7] = molecular target: Mitogen-activated protein kinase 14 (Homo sapiens) (UniProt Q16539); test: Binding affinity to wild-type human full length p38-alpha (M1 to S360 residues) expressed in bacterial expression system assessed as residual binding level at 1 uM by Kinomescan method relative to control
Chain of Mitogen-activated protein kinase 14 (Homo sapiens) (Q16539 whole entry, the tested form may be a part): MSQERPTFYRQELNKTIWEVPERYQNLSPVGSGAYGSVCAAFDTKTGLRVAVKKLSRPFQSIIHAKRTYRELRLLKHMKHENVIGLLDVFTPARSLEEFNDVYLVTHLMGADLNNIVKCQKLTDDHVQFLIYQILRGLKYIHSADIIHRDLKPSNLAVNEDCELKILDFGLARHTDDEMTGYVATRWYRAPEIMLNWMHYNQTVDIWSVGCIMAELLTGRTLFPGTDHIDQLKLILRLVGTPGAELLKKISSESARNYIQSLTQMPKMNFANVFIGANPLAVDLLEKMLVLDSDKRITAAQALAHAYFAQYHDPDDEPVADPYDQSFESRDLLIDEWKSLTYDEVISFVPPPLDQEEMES

[8] = molecular target: Death-associated protein kinase 3 (Homo sapiens) (UniProt O43293); test: Binding affinity to wild-type human partial length DAPK3 (M1 to A277 residues) expressed in bacterial expression system assessed as residual binding level at 1 uM by Kinomescan method relative to control
[9] = Metabolic stability in human liver microsomes assessed as parent compound remaining at 1 uM after 30 mins in presence of NADPH by LC/MS/MS analysis; format: ADME, Microsome; conditions: read-out: Stability
Method in brief: (§2)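 Compound at 1 μM final with 0.5 mg/mL microsomal protein in 100 mM phosphate buffer pH 7.4 at 37 °C, started by adding an NADPH-regenerating system. Reactions were quenched with cold acetonitrile at 0 and 30 min and spun down. Supernatant was analysed by LC-MS/MS. The 0-min sample, quenched before NADPH addition, was set as 100%, and percent parent remaining came from peak areas.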

[10] = molecular target: Protein kinase C theta type (Homo sapiens) (UniProt Q04759); test: Binding affinity to wild-type human partial length PRKCQ (L350 to S706 residues) expressed in bacterial expression system assessed as residual binding level at 1 uM by Kinomescan method relative to control
[11] = molecular target: SNF-related serine/threonine-protein kinase (Homo sapiens) (UniProt Q9NRH2); test: Binding affinity to wild-type human partial length SNRK (M1 to E339 residues) expressed in mammalian expression system assessed as residual binding level at 1 uM by Kinomescan method relative to control
[12] = Metabolic stability in rat liver microsomes assessed as parent compound remaining at 1 uM after 30 mins in presence of NADPH by LC/MS/MS analysis; format: ADME, Microsome; conditions: read-out: Stability; method in brief: as §2
[13] = molecular target: Receptor-interacting serine/threonine-protein kinase 1 (Homo sapiens) (UniProt Q13546); test: Binding affinity to wild-type human partial length RIPK1 (M1 to K305 residues) expressed in bacterial expression system assessed as residual binding level at 1 uM by Kinomescan method relative to control
Chain of Receptor-interacting serine/threonine-protein kinase 1 (Homo sapiens) (Q13546 whole entry, the tested form may be a part): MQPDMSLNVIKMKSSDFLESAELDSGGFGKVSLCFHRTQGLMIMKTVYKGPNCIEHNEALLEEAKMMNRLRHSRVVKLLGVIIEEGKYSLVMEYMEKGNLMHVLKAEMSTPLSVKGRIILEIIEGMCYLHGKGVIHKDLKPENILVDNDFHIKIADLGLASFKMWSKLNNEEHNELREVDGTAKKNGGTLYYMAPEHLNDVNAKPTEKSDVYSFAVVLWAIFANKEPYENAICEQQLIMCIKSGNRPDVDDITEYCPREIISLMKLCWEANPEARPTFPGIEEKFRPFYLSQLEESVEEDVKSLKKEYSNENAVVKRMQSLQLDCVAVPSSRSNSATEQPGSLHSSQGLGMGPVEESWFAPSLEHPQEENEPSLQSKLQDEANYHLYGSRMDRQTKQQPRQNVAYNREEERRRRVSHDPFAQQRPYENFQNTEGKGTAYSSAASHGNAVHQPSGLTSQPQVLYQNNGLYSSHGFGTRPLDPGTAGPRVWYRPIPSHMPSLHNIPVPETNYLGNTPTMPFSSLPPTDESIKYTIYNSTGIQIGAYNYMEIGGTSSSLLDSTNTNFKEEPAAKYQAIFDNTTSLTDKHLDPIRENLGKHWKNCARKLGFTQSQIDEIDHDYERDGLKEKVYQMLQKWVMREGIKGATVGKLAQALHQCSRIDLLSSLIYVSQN

[14] = molecular target: High affinity nerve growth factor receptor (Homo sapiens) (UniProt P04629); test: Binding affinity to wild-type human partial length TRKA (G475 to G790 residues) expressed in mammalian expression system assessed as residual binding level at 1 uM by Kinomescan method relative to control
[15] = system: Fibroblast growth factor receptor 3 (Homo sapiens), P22607 [G697C]; test: Binding affinity to human partial length FGFR3 G697C mutant (R442 to S771 residues) expressed in bacterial expression system assessed as residual binding level at 1 uM by Kinomescan method relative to control; method in brief: as §1
Chain of Fibroblast growth factor receptor 3 (Homo sapiens), P22607 [G697C] (P22607 whole entry G697C, the tested form may be a part, canonical isoform): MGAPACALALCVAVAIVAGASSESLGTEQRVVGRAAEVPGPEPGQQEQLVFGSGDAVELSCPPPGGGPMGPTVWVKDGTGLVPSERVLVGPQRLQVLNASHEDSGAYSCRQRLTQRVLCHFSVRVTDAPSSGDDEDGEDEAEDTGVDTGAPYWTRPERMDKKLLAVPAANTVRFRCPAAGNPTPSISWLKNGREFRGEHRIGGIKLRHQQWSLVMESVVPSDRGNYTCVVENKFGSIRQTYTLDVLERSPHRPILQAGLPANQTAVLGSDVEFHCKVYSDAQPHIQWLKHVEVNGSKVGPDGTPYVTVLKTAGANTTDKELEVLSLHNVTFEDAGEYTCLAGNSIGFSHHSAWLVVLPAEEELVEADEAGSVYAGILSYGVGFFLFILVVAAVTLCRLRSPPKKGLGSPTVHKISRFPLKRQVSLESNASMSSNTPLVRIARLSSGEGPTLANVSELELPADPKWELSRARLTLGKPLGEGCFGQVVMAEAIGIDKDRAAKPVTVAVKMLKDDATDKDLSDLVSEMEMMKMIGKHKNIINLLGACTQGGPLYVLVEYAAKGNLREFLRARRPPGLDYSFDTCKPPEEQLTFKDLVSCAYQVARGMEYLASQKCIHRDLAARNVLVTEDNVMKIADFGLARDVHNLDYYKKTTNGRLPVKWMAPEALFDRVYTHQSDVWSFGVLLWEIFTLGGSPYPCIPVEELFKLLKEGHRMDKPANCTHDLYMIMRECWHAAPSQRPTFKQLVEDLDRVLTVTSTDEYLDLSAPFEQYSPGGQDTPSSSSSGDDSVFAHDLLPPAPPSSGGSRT

[16] = molecular target: Casein kinase I isoform alpha (Homo sapiens) (UniProt P48729); test: Binding affinity to wild-type human partial length CSNK1A1 (M1 to L450 residues) expressed in mammalian expression system assessed as residual binding level at 1 uM by Kinomescan method relative to control
Chain of Casein kinase I isoform alpha (Homo sapiens) (P48729 2-337 limits assumed): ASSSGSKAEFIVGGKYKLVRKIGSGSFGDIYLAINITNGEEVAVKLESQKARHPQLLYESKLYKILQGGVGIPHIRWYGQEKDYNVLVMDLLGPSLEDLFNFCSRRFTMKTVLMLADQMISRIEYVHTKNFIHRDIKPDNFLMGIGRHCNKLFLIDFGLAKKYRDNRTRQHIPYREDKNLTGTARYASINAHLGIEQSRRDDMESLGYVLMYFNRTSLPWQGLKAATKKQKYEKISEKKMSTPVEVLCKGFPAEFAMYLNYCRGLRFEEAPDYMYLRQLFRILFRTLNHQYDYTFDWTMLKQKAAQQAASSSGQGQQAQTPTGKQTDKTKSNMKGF

[17] = molecular target: Interferon-induced, double-stranded RNA-activated protein kinase (Homo sapiens) (UniProt P19525); test: Binding affinity to wild-type human partial length PRKR (F247 to C551 residues) expressed in bacterial expression system assessed as residual binding level at 1 uM by Kinomescan method relative to control
Chain of Interferon-induced, double-stranded RNA-activated protein kinase (Homo sapiens) (P19525 whole entry, the tested form may be a part): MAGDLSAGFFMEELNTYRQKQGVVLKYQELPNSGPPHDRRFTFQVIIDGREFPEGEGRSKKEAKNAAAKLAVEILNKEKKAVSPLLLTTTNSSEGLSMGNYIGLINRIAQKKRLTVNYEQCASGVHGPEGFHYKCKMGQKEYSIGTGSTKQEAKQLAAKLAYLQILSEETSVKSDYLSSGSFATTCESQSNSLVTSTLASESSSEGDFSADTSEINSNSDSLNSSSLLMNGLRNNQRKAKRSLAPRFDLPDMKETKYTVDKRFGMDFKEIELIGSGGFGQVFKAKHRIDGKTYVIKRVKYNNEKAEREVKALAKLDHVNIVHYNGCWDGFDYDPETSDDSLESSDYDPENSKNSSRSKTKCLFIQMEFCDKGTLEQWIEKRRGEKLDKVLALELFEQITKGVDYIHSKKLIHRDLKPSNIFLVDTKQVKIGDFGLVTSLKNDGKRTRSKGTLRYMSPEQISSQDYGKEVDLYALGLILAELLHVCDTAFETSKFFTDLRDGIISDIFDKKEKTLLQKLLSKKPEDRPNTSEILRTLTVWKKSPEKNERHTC

Insulin receptor = Insulin receptor (Homo sapiens, UniProt P06213); test: Binding affinity to wild-type human partial length INSR (P997 to E1318 residues) expressed in mammalian expression system assessed as residual binding level at 1 uM by Kinomescan method relative to control
[18] = molecular target: Serine/threonine-protein kinase PAK 1 (Homo sapiens) (UniProt Q13153); test: Binding affinity to wild-type human partial length PAK1 (S149 to H545 residues) expressed in bacterial expression system assessed as residual binding level at 1 uM by Kinomescan method relative to control
[19] = molecular target: Mitogen-activated protein kinase kinase kinase 4 (Homo sapiens) (UniProt Q9Y6R4); test: Binding affinity to wild-type human partial length MAP3K4 (G1319 to E1608 residues) expressed in bacterial expression system assessed as residual binding level at 1 uM by Kinomescan method relative to control
[20] = system: Mast/stem cell growth factor receptor Kit (Homo sapiens), P10721 [D816H]; test: Binding affinity to human partial length KIT D816H mutant (I571 to D952 residues) expressed in mammalian expression system assessed as residual binding level at 1 uM by Kinomescan method relative to control; method in brief: as §1
[21] = molecular target: Serine/threonine-protein kinase TBK1 (Homo sapiens) (UniProt Q9UHD2); test: Binding affinity to wild-type human full length TBK1 (M1 to L729 residues) expressed in mammalian expression system assessed as residual binding level at 1 uM by Kinomescan method relative to control
Chain of Serine/threonine-protein kinase TBK1 (Homo sapiens) (Q9UHD2 whole entry, the tested form may be a part): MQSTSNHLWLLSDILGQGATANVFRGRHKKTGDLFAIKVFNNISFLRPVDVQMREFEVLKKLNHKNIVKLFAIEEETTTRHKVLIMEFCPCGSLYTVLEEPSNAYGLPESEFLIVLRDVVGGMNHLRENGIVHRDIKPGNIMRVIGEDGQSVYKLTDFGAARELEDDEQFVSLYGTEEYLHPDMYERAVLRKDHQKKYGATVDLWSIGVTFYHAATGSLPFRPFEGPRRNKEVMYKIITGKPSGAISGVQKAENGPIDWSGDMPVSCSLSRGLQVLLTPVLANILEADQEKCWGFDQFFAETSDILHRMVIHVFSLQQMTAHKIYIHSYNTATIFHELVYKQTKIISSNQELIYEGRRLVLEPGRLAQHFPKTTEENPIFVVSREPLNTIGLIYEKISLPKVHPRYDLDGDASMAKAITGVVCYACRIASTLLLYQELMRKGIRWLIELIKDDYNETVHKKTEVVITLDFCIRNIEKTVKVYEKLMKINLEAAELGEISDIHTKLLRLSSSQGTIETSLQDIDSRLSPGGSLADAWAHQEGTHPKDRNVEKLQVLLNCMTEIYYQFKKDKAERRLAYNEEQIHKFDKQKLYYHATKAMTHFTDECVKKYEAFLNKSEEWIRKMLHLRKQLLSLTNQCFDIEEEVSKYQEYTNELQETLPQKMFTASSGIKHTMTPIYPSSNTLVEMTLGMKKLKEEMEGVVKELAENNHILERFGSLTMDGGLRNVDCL

[22] = molecular target: Serine/threonine-protein kinase 38-like (Homo sapiens) (UniProt Q9Y2H1); test: Binding affinity to wild-type human partial length NDR2 (N34 to E447 residues) expressed in bacterial expression system assessed as residual binding level at 1 uM by Kinomescan method relative to control
Chain of Serine/threonine-protein kinase 38-like (Homo sapiens) (Q9Y2H1 2-464 limits assumed): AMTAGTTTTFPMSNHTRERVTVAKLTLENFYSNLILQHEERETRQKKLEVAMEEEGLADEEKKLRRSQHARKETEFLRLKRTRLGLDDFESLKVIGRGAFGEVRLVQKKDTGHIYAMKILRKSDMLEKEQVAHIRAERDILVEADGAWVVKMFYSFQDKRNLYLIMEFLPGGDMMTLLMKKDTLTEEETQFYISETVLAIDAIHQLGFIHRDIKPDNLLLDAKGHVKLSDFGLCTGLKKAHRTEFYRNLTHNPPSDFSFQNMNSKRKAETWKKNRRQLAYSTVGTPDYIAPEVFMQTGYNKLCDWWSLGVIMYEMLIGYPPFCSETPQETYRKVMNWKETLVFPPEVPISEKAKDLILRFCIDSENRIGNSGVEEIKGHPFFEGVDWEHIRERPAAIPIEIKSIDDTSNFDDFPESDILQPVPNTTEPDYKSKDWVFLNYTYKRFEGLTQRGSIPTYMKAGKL

[23] = molecular target: Serine/threonine-protein kinase LATS2 (Homo sapiens) (UniProt Q9NRM7); test: Binding affinity to wild-type human partial length LATS2 (Q641 to V1088 residues) expressed in mammalian expression system assessed as residual binding level at 1 uM by Kinomescan method relative to control

Molecule `C=CC(=O)Nc1cc(Nc2ncc(Cl)c(Nc3ccccc3S(=O)(=O)C(C)C)n2)c(OC)cc1N(C)CCN(C)C` has an Activity [1] of 0%, an Activity [2] of 66% and an Activity [3] of 83%. For the same molecule, the Activity [4] was 31%, the concentration at 2 h [5] was 2360 nM and the Activity [6] was 39%. The Activity [7] was 92%, the Activity [8] was 39% and the remaining at 0.5 h, 1 µM [9] was 16%. For the same molecule, the Activity [10] was 48%, the Activity [11] was 72% and the remaining at 0.5 h, 1 µM [12] was 11%. It also gave an Activity [13] of 82%, an Activity [14] of 13% and an Activity [15] of 15%. For the same molecule, the Activity [16] was 74%, the Activity [17] was 66% and the Activity (Insulin receptor) was 0%. For the same molecule, the Activity [18] was 65%, the Activity [19] was 67% and the Activity [20] was 41%. It also gave an Activity [21] of 21%, an Activity [22] of 54% and an Activity [23] of 74%.
